Data on 16 compounds can be found in ChEMBL document CHEMBL1149288, “Effects of substitution on the pyrrole N atom in derivatives of tetrahydronaltrindole, tetrahydrooxymorphindole, and a related 4,5-epoxyphenylpyrrolomorphinan” (J Med Chem, 2004).

Assay [1] addresses T1, Delta-type opioid receptor (Homo sapiens, UniProt P41143). The experiment in a line: Displacement of [3H]Cl-DPDPE from human recombinant delta opioid receptor expressed in CHO cells. Type of assay: cell-based. A general note: Displacement assays read how much labelled ligand stays bound in the presence of the test substance.
In assay [2] the target is T1, Delta-type opioid receptor. The following applies: CHO.
Assay [3] deals with Mus musculus. The experiment in a line: Antagonism of SNC80-induced antinociceptive effect in mouse assessed by phenylquinone-induced abdominal stretch assay at 3 mg/kg, sc. Type of assay: functional, Abdomen. Also noted: scale not given: the % may be the effect or the level left. As to conditions: route subcutaneous. In outline:
(§1)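 Mouse phenylquinone (PPQ) abdominal stretch assay. The test compound was given sc, and its antagonism of SNC80-induced antinociception was scored as percent antagonism of the agonist effect.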

The subject of assay [4] is Mus musculus. The experiment in a line: Antagonism of SNC80-induced antinociceptive effect in mouse assessed by phenylquinone-induced abdominal stretch assay at 10 mg/kg, sc. Type of assay: functional, Abdomen. Also noted: scale not given: the % may be the effect or the level left. As to conditions: route subcutaneous. In outline:
as §1

For assay [5], the target named is T2, Mu-type opioid receptor (Homo sapiens, UniProt P35372). The experiment in a line: Activity at human recombinant mu opioid receptor expressed in CHO cells by [35S]GTP-gamma-S binding assay. Type of assay: functional, cell-based. Summed up: (§2)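 Human recombinant opioid receptors expressed in CHO cells. Agonist-stimulated [35S]GTPγS binding was measured and efficacy was referenced to DAMGO (MOR) or U69593 (KOR). Values are means of five or six experiments.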
T2 sequence (P35372 whole entry): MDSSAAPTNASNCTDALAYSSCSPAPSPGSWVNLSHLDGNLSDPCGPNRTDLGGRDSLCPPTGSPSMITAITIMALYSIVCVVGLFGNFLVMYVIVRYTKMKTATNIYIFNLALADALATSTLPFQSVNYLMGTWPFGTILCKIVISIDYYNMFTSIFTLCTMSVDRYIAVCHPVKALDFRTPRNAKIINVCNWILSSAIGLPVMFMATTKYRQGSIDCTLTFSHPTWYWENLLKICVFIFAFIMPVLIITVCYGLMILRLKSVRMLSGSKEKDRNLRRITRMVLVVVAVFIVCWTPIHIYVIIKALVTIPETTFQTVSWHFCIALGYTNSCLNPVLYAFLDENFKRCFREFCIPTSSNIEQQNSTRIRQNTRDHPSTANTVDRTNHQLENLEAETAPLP
On the technique in general: GTPγS resists hydrolysis and so accumulates on activated G proteins.

Assay [6] concerns the target T3, Kappa-type opioid receptor (Homo sapiens, UniProt P41145). The experiment in a line: Displacement of [3H]U-69593 from human recombinant kappa opioid receptor expressed in CHO cells. The assay is classed as cell-based. Summed up:
(§3)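 Radioligand displacement was run on human recombinant receptors expressed in CHO cells. The labels were [3H]DAMGO for MOR and [3H]U69593 for KOR. Values are the mean of two experiments, each in triplicate.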

The target of assay [7] is T2, Mu-type opioid receptor. The experiment in a line: Displacement of [3H]DAMGO from human recombinant mu opioid receptor expressed in CHO cells. Type of assay: cell-based. In outline:
as §3

The subject of assay [8] is Rattus norvegicus. Briefly: Prevention of SNC80-induced convulsions in Sprague-Dawley rat at 10 mg/kg, sc administered 20 mins before SNC80. More on the design: dose 10 mg/kg. The assay is classed as functional, organism-based. In outline: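 The test compound was given at 10 mg/kg sc 20 min before SNC80 (32 mg/kg), and prevention of SNC80-mediated convulsions was scored.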

The target of assay [9] is T3, Kappa-type opioid receptor. The experiment in a line: Activity at human recombinant kappa opioid receptor expressed in CHO cells by [35S]GTPgammaS binding assay. The assay is classed as functional, cell-based. Summed up: as §2
The species named for assay [10] is Mus musculus. Briefly: Reversal of 1'-benzyl-6,7-didehydro-3,14-dihydroxy-4,5alpha-epoxy-17-methyl-4',5',6',7'-tetrahydroindolo[2',3':6,7]morphinan-induced antinociceptive activity in mouse. Type of assay: functional.
Assay [11] has as its target T3, Kappa-type opioid receptor. The experiment in a line: Activity at human recombinant kappa opioid receptor expressed in CHO cells by [35S]GTP-gamma-S binding assay relative to U69593. The assay is classed as functional, cell-based. In outline:
as §2

Assay [12] concerns Mus musculus. Briefly: Reversal of SNC80-induced antinociceptive effect in mouse assessed by phenylquinone-induced abdominal stretch assay at […], icv administered 24 hrs before SNC80. The assay is classed as functional, Abdomen.
Assay [13] relates to Mus musculus. Briefly: Antagonism of SNC80-induced antinociceptive effect in sc dosed mouse assessed by phenylquinone-induced abdominal stretch assay. As to conditions: Abdomen. Type of assay: functional, organism-based. Summed up:
as §1

Assay [14] addresses T2, Mu-type opioid receptor. Briefly: Activity at human recombinant mu opioid receptor expressed in CHO cells by [35S]GTPgammaS binding assay relative to DAMGO. The assay is classed as functional, cell-based. Summed up: as §2
Assay [15] relates to Mus musculus. Briefly: Antinociceptive activity in sc dosed mouse. Type of assay: functional. Summed up:
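Antinociception was measured in the mouse PPQ-induced abdominal stretch assay after sc dosing.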

Assay [16] deals with Mus musculus. The experiment in a line: Antagonism of SNC80-induced antinociceptive effect in mouse assessed by phenylquinone-induced abdominal stretch assay at 1 mg/kg, sc. Type of assay: functional, Abdomen. More on the design: scale not given: the % may be the effect or the level left. As to conditions: route subcutaneous. In outline:
as §1

In assay [17] the test system is Mus musculus. Briefly: Antagonism of 1'-benzyl-6,7-didehydro-3,14-dihydroxy-4,5alpha-epoxy-17-methyl-4',5',6',7'-tetrahydroindolo[2',3':6,7]morphinan-induced antinociceptive activity in mouse at 30 mg/kg, sc. The assay is classed as functional. Also noted: scale not given: the % may be the effect or the level left. The following applies: route subcutaneous.

The source made the active and inactive calls. No cut-off for these calls is given here. Bounds are passed on as bounds.

The term Ki denotes the equilibrium dissociation constant of an inhibitor or competing ligand from its target. As a reminder, the EC50 is the concentration at which the effect is half-maximal. The ED50 is the midpoint of the dose-response relation.

T3 sequence (P41145 whole entry): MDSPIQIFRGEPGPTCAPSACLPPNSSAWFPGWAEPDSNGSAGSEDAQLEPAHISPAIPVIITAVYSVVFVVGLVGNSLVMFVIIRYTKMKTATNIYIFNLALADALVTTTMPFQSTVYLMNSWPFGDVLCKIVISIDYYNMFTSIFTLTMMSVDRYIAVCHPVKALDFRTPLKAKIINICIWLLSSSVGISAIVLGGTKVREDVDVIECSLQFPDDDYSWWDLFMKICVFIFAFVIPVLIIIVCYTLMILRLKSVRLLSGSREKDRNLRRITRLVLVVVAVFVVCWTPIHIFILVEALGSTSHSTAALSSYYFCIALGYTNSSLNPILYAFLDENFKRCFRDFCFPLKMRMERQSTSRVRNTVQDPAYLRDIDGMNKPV
T1 sequence (P41143 whole entry): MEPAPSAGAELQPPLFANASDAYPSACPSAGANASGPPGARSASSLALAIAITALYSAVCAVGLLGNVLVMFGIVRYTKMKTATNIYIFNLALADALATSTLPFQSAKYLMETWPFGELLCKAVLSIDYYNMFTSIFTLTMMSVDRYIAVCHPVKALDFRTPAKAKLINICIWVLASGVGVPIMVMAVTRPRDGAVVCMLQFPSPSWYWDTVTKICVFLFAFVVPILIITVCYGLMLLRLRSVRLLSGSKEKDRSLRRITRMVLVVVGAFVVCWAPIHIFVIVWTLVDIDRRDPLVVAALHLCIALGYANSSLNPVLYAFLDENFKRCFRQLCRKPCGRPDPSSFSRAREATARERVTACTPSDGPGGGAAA

Take `Oc1ccc2c3c1O[C@H]1c4c(c5c(n4Cc4ccccc4)CCCC5)C[C@@]4(O)C(C2)N(CC2CC2)CC[C@]314`: the Ki in assay [1] amounted to 2.94 nM; in [6], 6.29 nM; in [7], 5.39 nM. For the same compound, the values for the Ke in assay [2], in [5] and in [9] were 2.23 nM, 8.13 nM and 49.8 nM, respectively. The Activity in assay [3] and in assay [4] was 54% in each case. Moreover, the outcome in assay [8] was Active.
Regarding `CCn1cc(-c2ccccc2)c2c1[C@@H]1Oc3c(O)ccc4c3[C@@]13CCN(CC1CC1)C(C4)[C@]3(O)C2`, the Ki in assay [1] amounted to 2.95 nM; in assay [6] it was 24.3 nM; in assay [7] it was 8.75 nM. The Ke in [2] was found to be 0.72 nM; in assay [5] it was 10.7 nM; in assay [9], 44 nM.
For the compound `O=C1CC[C@@]2(O)[C@H]3Cc4ccc(O)c5c4[C@@]2(CCN3CC2CC2)[C@H]1O5` [NALTREXONE], the AD50 in assay [10] is 0.02 mg/kg.
As to `CCn1c2c(c3c1[C@@H]1Oc4c(O)ccc5c4[C@@]14CCN(CC1CC1)C(C5)[C@]4(O)C3)CCCC2`, the Activity in assay [11] was determined as 63%. Besides, the Ke in [5] stood at 5.32 nM. Further, the Ki was determined as 7.38 nM in [6] and 5.06 nM in [7]. Also, the EC50 in [9] was 14.3 nM.
Turning to `Oc1ccc2c3c1O[C@H]1c4c(c5c(n4CCc4ccccc4)CCCC5)C[C@@]4(O)C(C2)N(CC2CC2)CC[C@]314`, the Activity in assay [11] is 76%. The Ke in [5] was 5.66 nM. In addition, the Ki in [7] stood at 7.46 nM. The EC50 in assay [9] is 13.8 nM.
For the compound `Oc1ccc2c3c1O[C@H]1c4c(c5c(n4CC4CCCCC4)CCCC5)C[C@@]4(O)C(C2)N(CC2CC2)CC[C@]314`, the Activity in [11] worked out at 84%. Further, in assay [5], the Ke is 11.6 nM. In addition, the Ki was found to be 24.9 nM in assay [6] and 18.5 nM in assay [7]. Besides, the EC50 in [9] amounted to 54.3 nM.
For `CN1CC[C@]23c4c5ccc(O)c4O[C@H]2c2c(c4c(n2Cc2ccccc2)CCCC4)C[C@@]3(O)C1C5`, the Activity was 43% in [11], more than 50% in assay [12] and 44% in [14]. For the same compound, the result in assay [13] was inactive. Also, the figures for the EC50 in assay [5] and in assay [9] were 732 nM and 1750 nM, respectively. In assay [15], this compound had an ED50 of 5.1 mg/kg. Besides, the Ki turned out to be 289 nM in assay [6] and 88.9 nM in assay [7].
Regarding `CN1CC[C@]23c4c5ccc(O)c4O[C@H]2c2c(c4c(n2C)CCCC4)C[C@@]3(O)C1C5`, the results for the Activity in assay [11] and in [14] were 69% and 39%, respectively. Besides, the values for the EC50 in assay [5] and in assay [9] were 222 nM and 97.2 nM, respectively. In addition, in [6], the inhibition constant (Ki) was 89.1 nM.
In turn, `Oc1ccc2c3c1O[C@H]1c4c(c5ccccc5n4Cc4ccccc4)C[C@@]4(O)C(C2)N(CC2CC2)CC[C@]314` came in with an Activity in assay [16] of 57%.
Turning to `CN1CC[C@]23c4c5ccc(O)c4O[C@H]2c2c(c4c(n2CC2CCCCC2)CCCC4)C[C@@]3(O)C1C5`, the figures for the Activity in assay [11] and in assay [14] were 85% and 57%, respectively. The EC50 came out at 130 nM in assay [5] and 153 nM in [9]. Moreover, the Ki is 262 nM in [6] and 17.9 nM in assay [7].
Regarding `Oc1ccc2c3c1O[C@H]1c4c(c5c(n4CC4CC4)CCCC5)C[C@@]4(O)C(C2)N(CC2CC2)CC[C@]314`, the Ki in [6] was 2.51 nM; in [7] it was 2.52 nM. Moreover, the Ke in assay [9] amounted to 11.8 nM.
Turning to `Cn1c2c(c3c1[C@@H]1Oc4c(O)ccc5c4[C@@]14CCN(CC1CC1)[C@H](C5)[C@]4(O)C3)CCCC2`, the Ke was determined as 4.3 nM in assay [5] and 12.2 nM in assay [9]. The Ki in assay [6] was 4.11 nM; in [7], 5.76 nM.
The compound `Oc1ccc2c3c1O[C@H]1c4[nH]c5ccccc5c4C[C@@]4(O)[C@@H](C2)N(CC2CC2)CC[C@]314` [NALTRINDOLE] yielded an Activity in [17] of 40%.
In the case of `Cn1cc(-c2ccccc2)c2c1[C@@H]1Oc3c(O)ccc4c3[C@@]13CCN(CC1CC1)C(C4)[C@]3(O)C2`, the Ki turned out to be 3.35 nM in assay [1], 18.5 nM in assay [6] and 7.6 nM in [7]. For the same compound, the Ke is 0.62 nM in [2], 4.04 nM in assay [5] and 34.1 nM in assay [9].
Consider `CCn1c2c(c3c1[C@@H]1Oc4c(O)ccc5c4[C@@]14CCN(C)C(C5)[C@]4(O)C3)CCCC2`, for which the figures for the Activity in assay [11] and in assay [14] were 66% and 41%, respectively. The results for the concentration for a half-maximal effect (EC50) in assay [5] and in assay [9] were 175 nM and 98.2 nM, respectively. Also, the Ki was determined as 168 nM in assay [6] and 25.8 nM in assay [7].
As to `CN1CC[C@]23c4c5ccc(O)c4O[C@H]2c2c(c4c(n2CCc2ccccc2)CCCC4)C[C@@]3(O)C1C5`, the Activity in assay [11] is 76%; in [14], 71%. Moreover, the EC50 in assay [5] was determined as 175 nM; in [9], 131 nM. The values for the Ki in assay [6] and in assay [7] were 163 nM and 15.4 nM, respectively.
